Reference: paper PMC9283735 (Clinical and Translational Science, 2022)
Where two headings read alike, the source gives them in different places. *1 amine or outer side, *2 acyl side, *3 side chain or, on linkers, in order; H or OH if unused. Where a SMILES comes first, the peptide text is derived from it. Bridges are numbered along the chain shown (N, C = ends). [ ]: non-standard residue; d: D form. The star is where a group is joined. Orn(4R-OH,5R-OCH2CH2NMe3+) = C[N+](C)(C)CCO[C@@H](N[*:3])[C@H](O)C[C@H](N[*:1])C(=O)[*:2]; pTerphenylCO(4''-OnC5H11) = CCCCCOc1ccc(-c2ccc(-c3ccc(C(=O)*)cc3)cc2)cc1; hTyr(3S-OH,4S-OH) = N[C@H](C(=O)O)[C@H](O)[C@@H](O)c1ccc(O)cc1; Pro(3S-OH,4S-Me) = C[C@H]1CN[C@H](C(=O)O)[C@H]1O; Hyp = O=C(O)[C@@H]1C[C@@H](O)CN1

Tests used:
[1] = Plasma pharmacokinetics after a single s.c. dose; assay type: in vivo, human; conditions: 10 mg single s.c. dose, healthy adults; for AUC(0-t): AUC0-last; for AUC(0-t) / Tmax: N = 6; for Tmax: T max
Procedure, shortened: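 Healthy adults aged 18–45 y were randomized 3:1 to a single s.c. injection of the test compound (100 mg/ml formulation with mannitol) or placebo (5% dextrose). Parameters came from noncompartmental analysis (Lambda Z: adjusted r² ≥0.90, span ≥2.0 half-lives, ≥2 points after Tmax).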

[2] = single i.v. doses of 50, 100, 200 and 400 mg, human plasma; cited from earlier work
[3] = monkeys; cited from earlier work
[4] = rats; cited from earlier work
healthy adult subjects [5] = assay: Solicited local reactogenicity symptoms; assay type: in vivo, human; conditions: 1 mg or 10 mg single s.c. dose
Procedure, shortened: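 The injection site was evaluated from dosing to day 30: in-unit confinement for 7 days, then follow-up on days 14, 21 and 30 (±1 day). Solicited local symptoms were pain, tenderness, pruritus, ecchymosis, induration/swelling, erythema, nodule and ulceration, each graded mild (1), moderate (2) or severe (3). Subjects were randomized 3:1 to test compound or 5% dextrose placebo. Proportions carry Wilson-score 95% CIs.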

healthy adult subjects [6] = assay type: in vivo, human
Procedure, shortened: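 Unsolicited AEs (volunteered, not pre-specified) were recorded from dosing to final follow-up (day 30), graded 1–3, judged related or unrelated by the study physician, and coded with MedDRA 23.1. Clinical evaluation included ECGs, physical examinations and vital signs on select days. Laboratory tests covered hematology, coagulation, blood chemistry and dipstick urinalysis, run on samples taken after a fast of at least 8 h.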

[7] = human, plasma, sc, 10 mg, geometric mean, NCA
[8] = human, plasma, sc, 10 mg, median, NCA
[9] = cohort 1 (1 mg s.c.), of 3 who received rezafungin
[10] = cohort 2 (10 mg s.c.), of 6 who received rezafungin

CCCCCOc1ccc(-c2ccc(-c3ccc(C(=O)N[C@H]4C[C@@H](O)[C@@H](OCC[N+](C)(C)C)NC(=O)[C@@H]5[C@@H](O)[C@@H](C)CN5C(=O)[C@H]([C@@H](C)O)NC(=O)[C@H]([C@H](O)[C@@H](O)c5ccc(O)cc5)NC(=O)[C@@H]5C[C@@H](O)CN5C(=O)[C@H]([C@@H](C)O)NC4=O)cc3)cc2)cc1 [rezafungin] ({pTerphenylCO(4''-OnC5H11)}-[Orn(4R-OH,5R-OCH2CH2NMe3+)]T[Hyp][hTyr(3S-OH,4S-OH)]T[Pro(3S-OH,4S-Me)]; lactam 1-C)
exposure period [1]: ~1 month | t 1/2, geometric mean ([1]; plasma, NCA, geometric mean, N = 5): 186.2 h | AUC0-inf, maximum ([1]; plasma, NCA, maximum, N = 5): 53,200 ng*h/ml | CL/F, maximum ([1]; plasma, NCA, maximum, N = 5): 0.344 L/h | V z/F, maximum ([1]; plasma, NCA, maximum, N = 5): 95.6 L | t 1/2, maximum ([1]; plasma, NCA, maximum, N = 5): 219 h | CL/F, minimum ([1]; plasma, NCA, minimum, N = 5): 0.188 L/h | V z/F, minimum ([1]; plasma, NCA, minimum, N = 5): 38.0 L | t 1/2, minimum ([1]; plasma, NCA, minimum, N = 5): 140 h | AUC(0-t) [1, 7]: 32800 ng·h/mL | AUC(0-t) [1, 8]: 32000 ng·h/mL | CL/F ([1]; human, plasma, sc, 10 mg, CL/F (apparent clearance), mean, NCA, N = 5): 4.35 mL/min | CL/F ([1]; human, plasma, sc, 10 mg, CL/F, geometric mean, NCA, N = 5): 4.25 mL/min | CL/F ([1]; human, plasma, sc, 10 mg, CL/F, median, NCA, N = 5): 4.5 mL/min | Tmax [1, 7]: 112 h | Tmax ([1]; human, plasma, sc, 10 mg, mean, NCA): 120 h | Tmax [1, 8]: 144 h | half-life ([1]; human, plasma, sc, 10 mg, t 1/2, median, NCA, median, N = 5): 193 h | T max after start of infusion [2]: ~ 1 h | Total body clearance [2]: ~ 0.2 L/h | bioavailability of s.c. formulation [3]: ≤ 80% | bioavailability of s.c. formulation [4]: ≤ 80% | intensity of solicited reactogenicity symptoms (healthy adult subjects [5]): mild to moderate | severe bradycardia, subjects (healthy adult subjects [6]; cohort 1 (1 mg s.c.), asymptomatic, determined not rezafungin-related): single subject | sinus bradycardia (unsolicited AE), % of subjects (healthy adult subjects [6]; [9]): 67% | sinus bradycardia (unsolicited AE), subjects (healthy adult subjects [6]; [9]): 2 | unsolicited AEs deemed related to rezafungin, number of subjects (healthy adult subjects [6]; cohort 2 (10 mg s.c.)): three | unsolicited AEs deemed related to rezafungin, number of AEs (healthy adult subjects [6]; cohort 2 (10 mg s.c.), all mild): Five | increased alanine aminotransferase (unsolicited AE), % of subjects (healthy adult subjects [6]; [10]): 33% | increased alanine aminotransferase (unsolicited AE), subjects (healthy adult subjects [6]; [10]): 2
